# Test results reported in paper PMC6281781 (Structure (London, England : 1993), 2018).
# Columns and labels:
# PACSIN3 SH3 domain = experiment: NMR 1H,15N-HSQC chemical shift titration with PACSIN3 SH3 domain; type: binding, chicken; conditions: for affinity for PACSIN3 SH3 domain relative to wildtype (in words): mutations in the TRPV4-PRR, interaction not fully abolished, Fig. S6, Table S1
# In short: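 Chicken PACSIN3 SH3 domain (N-terminal His6) was 15N-labelled in E. coli minimal medium and purified by NiNTA then Superdex75 SEC. It was held at 250 μM in 10 mM Tris pH7, 100 mM NaCl and titrated from concentrated stocks with peptide (wildtype, AAWAA, P128A or P128A/P129L) and/or lipid, with the second ligand added sequentially. HSQC shifts were fitted for KD.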
# [1] = target: chicken PACSIN3 SH3 domain (chicken); experiment: NMR titration
# [2] = target: chicken PACSIN1 SH3 domain (chicken); experiment: NMR titration
molecule,measurement,setting,value
"CCCCCCCC(=O)OC[C@H](COP(=O)(O)O[C@@H]1[C@H](O)[C@H](O)[C@@H](OP(=O)(O)O)[C@H](OP(=O)(O)O)[C@H]1O)OC(=O)CCCCCCC [PIP2, diC8-PI(4,5)P2, reference compound]",interaction with PACSIN3 SH3 domain (in words),"PACSIN3 SH3 domain; PIP2 added to isolated 15N-PACSIN3 SH3, no chemical shift changes in 1H,15N-HSQC",does not interact
"P128A/P129L: TRPV4 N-terminal peptide with double mutation P128A/P129L in the PRR (ENKRWRRRVVEKPVAGTKGPAPNALPILKV; left off: His6-SUMO, N-terminal, cleaved)",affinity for PACSIN3 SH3 domain relative to wildtype (in words),PACSIN3 SH3 domain,weakened
"P128A: TRPV4 N-terminal peptide with single P128A mutation in the PRR (ENKRWRRRVVEKPVAGTKGPAPNAPPILKV; left off: His6-SUMO, N-terminal, cleaved)",affinity for PACSIN3 SH3 domain relative to wildtype (in words),PACSIN3 SH3 domain,weakened
"chicken TRPV4 PIP2 binding domain plus proline rich region peptide (PBD-PRR, residues 105-134) (from UniProt A0A1D5PXA5 105-134)",Kd,[1],74.2 µM
"chicken TRPV4 proline rich region peptide (PRR, residues 121-134), native sequence (from UniProt A0A1D5PXA5 121-134)",Kd,[2],51.6 µM
same,Kd,[1],68.6 µM
